≈ marks a conversion by molar mass, not a printed value. Calls of active or inactive are those of the source. No cut-off for these calls is given here.
Columns and labels:
[1] = Aqueous solubility in pH 6.8 by HPLC analysis; format: physicochemical; conditions: buffer
How it was run: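 Compound added from DMSO solution to aqueous buffer at pH 6.8 and incubated. Precipitate removed by filtration. Dissolved compound in the filtrate quantified by plate reader or HPLC.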

[2] = tested on: HepG2; assay: Cytotoxicity against human HepG2 cells assessed as reduction in cell viability after 24 hrs by Cell Titer Glo assay; format: cell-based; conditions: HepG2, 24 h
How it was run: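 HepG2 cells in DMEM high glucose with 10% FBS were seeded at 5000 cells/well and grown ~24 h. Compounds were then added for 24 h at 37 °C/5% CO2, and viability read by CellTiter-Glo luminescence. Controls were DMSO wells and medium-only wells. IC50 was taken from a sigmoidal fit of % inhibition.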

[3] = (§1) Anti-dysferlinopathy activity in human dermal myocytes derived from dysferlinopathy patient dermal fibroblast iPSC harboring dysferlin c.2997 G > T (p. W999C)/c.1958G deletion mutant assessed as increase in dysferlin expression incubated for 24 hrs by immunostaining assay; format: functional
How it was run: (§2)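 iPSCs from a dysferlinopathy patient's dermal fibroblasts carrying a stably transfected Tet-MyoD1 vector. Differentiated to myocytes by doxycycline (1 µg/mL) MyoD induction, then treated on day 7 for 24 h at 0.003–10 µM (0.1% DMSO final). Fixed, immunostained for dysferlin and MHC, and imaged. Read-out: 488 nm intensity in the dysferlin/MHC double-positive area. EC150 is the concentration giving 50% increase over median DMSO wells, from a 4-parameter logistic fit.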

[4] = species on record: Homo sapiens; assay: as §1; format: functional; how it was run: as §2
[5] = Permeability of compound in pH 7.4 in PRISMA HT buffer at 10 umol/L incubated for 3 hrs by LC/MS/MS based PAMPA assay; format: ADME; conditions: read-out: permeability
How it was run: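 PAMPA: donor wells held PRISMA HT buffer (pH 7.4) with 10 µmol/L compound, and the acceptor filter was coated with GIT-0 lipid over sink buffer. Incubated 3 h at room temperature, then compound in donor and acceptor wells measured by LC/MS/MS.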

[6] = species on record: Sus scrofa; assay: Competitive inhibition of porcine tubulin alpha/beta at 10 to 100 uM preincubated 30 mins followed by addition of N-(2-(3-(But-3-yn-1-yl)-3H-diazirin-3-yl)ethyl)-5-(2-(phenoxymethyl)-3H-imidazo[4,5-b]pyridin-6-yl)thiophene-3-carboxamide and measured after 15 mins by SDS-PAGE based fluorescence assay
How it was run: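 Porcine brain tubulin at 25 µg/mL in HEPES isotonic buffer (pH 7.4) pre-incubated 30 min at room temperature with DMSO or compound (1–10 mM DMSO stocks). […] Labeled tubulin was tagged with TAMRA-azide by click reaction, run on SDS-PAGE and scanned for fluorescence, with Coomassie staining for total tubulin.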

## c1ccc(CCc2nc3cc(-c4ccco4)cnc3[nH]2)cc1
[1]
  solubility: 6.4 µg/mL (≈ 22.1 µM)
[2]
  IC50: > 100 µM
[3]
  EC150: 5.9 µM
[4]
  Activity: Dose-dependent effect
[5]
  Papp at 3 h, 10 µM: 33.2 ×10⁻⁶ cm/s

## c1ccc(OCc2nc3cc(-c4cccs4)cnc3[nH]2)cc1
[6]
  inhibition: Active
[3]
  EC150: 0.039 µM

## Fc1ccc(CCc2nc3cc(-c4cccs4)cnc3[nH]2)cc1
[3]
  EC150: 0.15 µM

## Clc1cccc(CCc2nc3cc(-c4ccco4)cnc3[nH]2)c1
[3]
  EC150: >10 µM

## CC(C)c1ccsc1-c1cnc2[nH]c(COc3ccccc3)nc2c1
[3]
  EC150: 0.012 µM

## N#Cc1ccc(CCc2nc3cc(-c4ccco4)cnc3[nH]2)cc1
[3]
  EC150: >10 µM

## CNC(=O)c1csc(-c2cnc3[nH]c(COc4ccccc4)nc3c2)c1
[3]
  EC150: 0.11 µM

## Fc1ccc(OCc2nc3cc(-c4cccs4)cnc3[nH]2)cc1
[3]
  EC150: 0.067 µM

## Cc1nc2[nH]c(CCc3ccc(F)cc3)nc2cc1-c1cccs1
[3]
  EC150: >10 µM

## COCCOCCNC(=O)c1csc(-c2cnc3[nH]c(COc4ccccc4)nc3c2)c1
[3]
  EC150: 0.4 µM

## CC(=O)O[C@H]1C(=O)[C@@]2(C)[C@H]([C@H](OC(=O)c3ccccc3)[C@]3(O)C[C@H](OC(=O)[C@H](O)[C@@H](NC(=O)c4ccccc4)c4ccccc4)C(C)=C1C3(C)C)[C@]1(OC(C)=O)CO[C@@H]1C[C@@H]2O
[6]
  inhibition: inactive

## C#CCCC1(CCNC(=O)c2csc(-c3cnc4[nH]c(COc5ccccc5)nc4c3)c2)N=N1
[3]
  EC150: 0.37 µM

## Fc1ccc(CCc2nc3cc(-c4cccs4)cnc3o2)cc1
[3]
  EC150: >10 µM

## Fc1ccc(CCc2nc3ncc(-c4cccs4)cc3o2)cc1
[3]
  EC150: >10 µM

## Cc1ccc(-c2cnc3[nH]c(CCc4ccc(F)cc4)nc3c2)s1
[3]
  EC150: 6.3 µM

## COc1ccc(CCc2nc3cc(-c4ccco4)cnc3[nH]2)cc1
[3]
  EC150: >10 µM

## Fc1ccc(CCc2nc3cc(-c4cccs4)ccc3[nH]2)cc1
[3]
  EC150: >10 µM

## CNC(=O)c1ccsc1-c1cnc2[nH]c(COc3ccccc3)nc2c1
[3]
  EC150: >10 µM

## c1ccc(-c2nc3cc(-c4ccco4)cnc3[nH]2)cc1
[3]
  EC150: >10 µM

## CC[C@]1(O)C[C@@H]2CN(CCc3c([nH]c4ccccc34)[C@@](C(=O)OC)(c3cc4c(cc3OC)N(C)[C@H]3[C@@](O)(C(=O)OC)[C@H](OC(C)=O)[C@]5(CC)C=CCN6CC[C@]43[C@@H]65)C2)C1 [VINBLASTINE]
[6]
  inhibition: inactive
[3]
  EC150: 0.074 µM

## COc1cc2c(c(OC)c1OC)-c1ccc(OC)c(=O)cc1[C@@H](NC(C)=O)CC2
[6]
  inhibition: Active

## Cc1ccsc1-c1cnc2[nH]c(CCc3ccc(F)cc3)nc2c1
[3]
  EC150: 0.11 µM

## Cc1ccc(CCc2nc3cc(-c4ccco4)cnc3[nH]2)cc1
[3]
  EC150: >10 µM

## Cc1c(-c2cccs2)cnc2[nH]c(CCc3ccc(F)cc3)nc12
[3]
  EC150: 0.37 µM

## Fc1ccc(CCc2nc3cc(-c4ccccc4)cnc3[nH]2)cc1
[3]
  EC150: 1.3 µM

## Clc1ccc(CCc2nc3cc(-c4ccco4)cnc3[nH]2)cc1
[3]
  EC150: 4.3 µM

## Cc1csc(-c2cnc3[nH]c(CCc4ccc(F)cc4)nc3c2)c1
[3]
  EC150: 1.9 µM

## Clc1ccccc1CCc1nc2cc(-c3ccco3)cnc2[nH]1
[3]
  EC150: >10 µM

## c1ccc(Cc2nc3cc(-c4ccco4)cnc3[nH]2)cc1
[3]
  EC150: >10 µM

## COC(=O)Nc1nc2cc(C(=O)c3cccs3)ccc2[nH]1 [NOCODAZOLE]
[6]
  inhibition: Active
[3]
  EC150: 1 µM

## FC(F)(F)c1ccc(CCc2nc3cc(-c4ccco4)cnc3[nH]2)cc1
[3]
  EC150: >10 µM

## Fc1ccc(CCc2nc3cc(-c4ccco4)cnc3[nH]2)cc1
[3]
  EC150: 1 µM

Reference: ChEMBL document CHEMBL4321816, “Identification of 2,6-Disubstituted 3H-Imidazo[4,5-b]pyridines as Therapeutic Agents for Dysferlinopathies through Phenotypic Screening on Patient-Derived Induced Pluripotent Stem Cells” (J Med Chem, 2019)
